{
  "source": "ChEMBL document CHEMBL1151448",
  "about": "“Comparative antianaerobic activities of doripenem determined by MIC and time-kill analysis” (2008)",
  "assay_type_in_all_cases": "functional",
  "key": {"[1]": {"system": "Parabacteroides distasonis", "assay": "Antimicrobial activity against beta lactamase-positive Bacteroides distasonis isolated from intra-abdominal infection and pelvic inflammatory disease patients after 48 hrs by agar dilution method", "method_in_brief": "(§1)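 CLSI agar dilution on brucella blood agar supplemented with laked sheep blood, hemin and vitamin K. Inocula of about 1 × 10^5 CFU/spot were applied by Steers replicator, and plates were incubated 48 h at 35°C in an anaerobic glove box. MIC was the concentration giving marked growth reduction versus the anaerobic control plate. QC strains were included each run, and β-lactamase was detected by Cefinase disk.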"}, "Finegoldia magna [2]": {"system": "Finegoldia magna", "assay": "Antimicrobial activity against Finegoldia magna isolated from intra-abdominal infection and pelvic inflammatory disease patients after 48 hrs by agar dilution method", "method_in_brief": "as §1"}, "Fusobacterium nucleatum [3]": {"system": "Fusobacterium nucleatum", "assay": "Antimicrobial activity against beta lactamase-positive Fusobacterium nucleatum isolated from intra-abdominal infection and pelvic inflammatory disease patients after 48 hrs by agar dilution method", "method_in_brief": "as §1"}, "[4]": {"system": "Clostridium paraputrificum", "assay": "Antimicrobial activity against Clostridium paraputrificum isolated from intra-abdominal infection and pelvic inflammatory disease patients after 48 hrs by agar dilution method", "method_in_brief": "as §1"}, "Prevotella disiens": {"system": "Prevotella disiens", "assay": "Antimicrobial activity against beta lactamase-positive Prevotella disiens isolated from intra-abdominal infection and pelvic inflammatory disease patients after 48 hrs by agar dilution method", "method_in_brief": "as §1"}, "Bacteroides fragilis [5]": {"system": "Bacteroides fragilis", "assay": "Antimicrobial activity against beta lactamase-positive Bacteroides fragilis isolated from intra-abdominal infection and pelvic inflammatory disease patients after 48 hrs by agar dilution method", "method_in_brief": "as §1"}, "[6]": {"system": "Bacteroides thetaiotaomicron", "assay": "Bactericidal activity against beta lactamase-positive Bacteroides thetaiotaomicron isolated from intra-abdominal infection and pelvic inflammatory disease patients assessed as bacterial killing at 2 times MIC after 48 hrs by time kill analysis", "method_in_brief": "(§2)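 Macrodilution time-kill in prereduced brucella broth with 5% laked horse blood, hemin 5 μg/ml and vitamin K1 1 μg/ml, at final inoculum 10^6–10^7 CFU/ml. […] Viable counts were taken at 6, 12, 24 and 48 h on plates incubated 48 h anaerobically. 99.9% kill was taken as bactericidal.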"}, "Prevotella buccae": {"system": "Prevotella buccae", "assay": "Antimicrobial activity against beta lactamase-positive Prevotella buccae isolated from intra-abdominal infection and pelvic inflammatory disease patients after 48 hrs by agar dilution method", "conditions": "Segatella buccae", "method_in_brief": "as §1"}, "Anaerococcus tetradius": {"system": "Anaerococcus tetradius", "assay": "Antimicrobial activity against Anaerococcus tetradius isolated from intra-abdominal infection and pelvic inflammatory disease patients after 48 hrs by agar dilution method", "method_in_brief": "as §1"}, "Prevotella intermedia [7]": {"system": "Prevotella intermedia", "assay": "Bactericidal activity against beta lactamase-positive Prevotella intermedia isolated from intra-abdominal infection and pelvic inflammatory disease patients assessed as bacterial killing at 2 times MIC after 48 hrs by time kill analysis", "method_in_brief": "(§3)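 Anaerobic macrodilution time-kill. Inoculum from brucella blood plates, prepared and diluted in prereduced brucella broth inside the anaerobe chamber. Final 10^6 to 10^7 CFU/ml in prereduced brucella broth with 5% laked horse blood cells, 5 μg/ml hemin and 1 μg/ml vitamin K1. […] Shaken at 35°C for 48 h. Viable counts taken at 6, 12, 24 and 48 h. 99.9% kill taken as bactericidal.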"}, "[8]": {"system": "Peptostreptococcus anaerobius", "assay": "Antimicrobial activity against Peptostreptococcus anaerobius isolated from intra-abdominal infection and pelvic inflammatory disease patients after 48 hrs by agar dilution method", "method_in_brief": "as §1"}, "Prevotella corporis": {"system": "Prevotella corporis", "assay": "Antimicrobial activity against beta lactamase-positive Prevotella corporis isolated from intra-abdominal infection and pelvic inflammatory disease patients after 48 hrs by agar dilution method", "method_in_brief": "as §1"}, "[9]": {"system": "Bacteroides thetaiotaomicron", "assay": "Bactericidal activity against beta lactamase-positive Bacteroides thetaiotaomicron isolated from intra-abdominal infection and pelvic inflammatory disease patients assessed as bacterial killing at MIC after 24 hrs by time kill analysis", "method_in_brief": "as §2"}, "Clostridioides difficile [10]": {"system": "Clostridioides difficile", "assay": "Antimicrobial activity against Clostridium difficile isolated from intra-abdominal infection and pelvic inflammatory disease patients after 48 hrs by agar dilution method", "method_in_brief": "as §1"}, "Finegoldia magna [11]": {"system": "Finegoldia magna", "assay": "Bactericidal activity against beta lactamase-positive Finegoldia magna isolated from intra-abdominal infection and pelvic inflammatory disease patients assessed as bacterial killing at 2 times MIC after 48 hrs by time kill analysis", "method_in_brief": "as §3"}, "Bacteroides fragilis [12]": {"system": "Bacteroides fragilis", "assay": "Bactericidal activity against beta lactamase-positive Bacteroides fragilis isolated from intra-abdominal infection and pelvic inflammatory disease patients assessed as bacterial killing at MIC after 24 hrs by time kill analysis", "method_in_brief": "as §2"}, "Bacteroides fragilis [13]": {"system": "Bacteroides fragilis", "assay": "Antimicrobial activity against beta lactamase-positive Bacteroides fragilis isolated from intra-abdominal infection and pelvic inflammatory disease patients after 48 hrs by time kill analysis", "method_in_brief": "(§4)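 The MIC was read by inspecting macrodilution time-kill tubes. Vials held prereduced brucella broth with 5% laked horse blood cells, hemin 5 μg/ml and vitamin K1 1 μg/ml. Final inoculum was 10^6–10^7 CFU/ml, prepared inside the anaerobe chamber. Vials were incubated 48 h at 35°C in a shaking water bath.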"}, "Clostridium perfringens": {"system": "Clostridium perfringens", "assay": "Bactericidal activity against Clostridium perfringens isolated from intra-abdominal infection and pelvic inflammatory disease patients assessed as bacterial killing at MIC after 24 hrs by time kill analysis", "method_in_brief": "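Time-kill in prereduced brucella broth with 5% laked horse blood cells, hemin and vitamin K1. […] Viable counts taken at 6, 12, 24 and 48 h, plates incubated 48 h anaerobically. Kill scored as 90%, 99% or 99.9%; 99.9% defines bactericidal.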"}, "Porphyromonas levii": {"system": "Porphyromonas levii", "assay": "Antimicrobial activity against Porphyromonas levii isolated from intra-abdominal infection and pelvic inflammatory disease patients after 48 hrs by agar dilution method", "method_in_brief": "as §1"}, "Prevotella intermedia [14]": {"system": "Prevotella intermedia", "assay": "Bactericidal activity against beta lactamase-positive Prevotella intermedia isolated from intra-abdominal infection and pelvic inflammatory disease patients assessed as bacterial killing at MIC after 24 hrs by time kill analysis", "method_in_brief": "as §3"}, "Clostridioides difficile [15]": {"system": "Clostridioides difficile", "assay": "Bactericidal activity against Clostridium difficile isolated from intra-abdominal infection and pelvic inflammatory disease patients assessed as bacterial killing at 2 times MIC after 48 hrs by time kill analysis", "method_in_brief": "as §2"}, "[16]": {"system": "Fusobacterium necrophorum", "assay": "Antimicrobial activity against Fusobacterium necrophorum isolated from intra-abdominal infection and pelvic inflammatory disease patients after 48 hrs by agar dilution method", "method_in_brief": "as §1"}, "Clostridioides difficile [17]": {"system": "Clostridioides difficile", "assay": "Antimicrobial activity against Clostridium difficile isolated from intra-abdominal infection and pelvic inflammatory disease patients after 48 hrs by time kill analysis", "method_in_brief": "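Macrodilution in prereduced brucella broth with 5% laked horse blood cells, 5 μg/ml hemin and 1 μg/ml vitamin K1. Final inoculum 10^6 to 10^7 CFU/ml, prepared inside the anaerobe chamber. Vials incubated 48 h at 35°C in a shaking water bath. MIC read by inspecting the time-kill tubes, alongside an antibiotic-free growth control.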"}, "Fusobacterium nucleatum [18]": {"system": "Fusobacterium nucleatum", "assay": "Bactericidal activity against beta lactamase-positive Fusobacterium nucleatum isolated from intra-abdominal infection and pelvic inflammatory disease patients assessed as bacterial killing at 2 times MIC after 48 hrs by time kill analysis", "method_in_brief": "as §3"}, "[19]": {"system": "Bacteroides thetaiotaomicron", "assay": "Antimicrobial activity against beta lactamase-positive Bacteroides thetaiotaomicron isolated from intra-abdominal infection and pelvic inflammatory disease patients after 48 hrs by time kill analysis", "method_in_brief": "as §4"}, "[20]": {"system": "Porphyromonas asaccharolytica", "assay": "Antimicrobial activity against Porphyromonas asaccharolyticus isolated from intra-abdominal infection and pelvic inflammatory disease patients after 48 hrs by agar dilution method", "method_in_brief": "as §1"}, "Fusobacterium mortiferum": {"system": "Fusobacterium mortiferum", "assay": "Antimicrobial activity against beta lactamase-positive Fusobacterium mortiferum isolated from intra-abdominal infection and pelvic inflammatory disease patients after 48 hrs by agar dilution method", "method_in_brief": "as §1"}, "Finegoldia magna [21]": {"system": "Finegoldia magna", "assay": "Antimicrobial activity against beta lactamase-positive Finegoldia magna isolated from intra-abdominal infection and pelvic inflammatory disease patients after 48 hrs by time kill analysis", "method_in_brief": "as §4"}},
  "data": [
    {"smiles": "C[C@@H](O)[C@H]1C(=O)N2C(C(=O)O)=C(S[C@@H]3CN[C@H](C(=O)N(C)C)C3)[C@H](C)[C@H]12", "note": "[MEROPENEM]", "values": [
      {"measurement": "MIC", "setting": "[1]", "result": 0.125, "unit": "µg/mL"},
      {"measurement": "MIC50", "setting": "[1]", "result": 0.125, "unit": "µg/mL"},
      {"measurement": "MIC90", "setting": "[1]", "result": 0.5, "unit": "µg/mL"},
      {"measurement": "MIC", "setting": "Finegoldia magna [2]", "result": 0.06, "unit": "µg/mL"},
      {"measurement": "MIC50", "setting": "Finegoldia magna [2]", "result": 0.06, "unit": "µg/mL"},
      {"measurement": "MIC90", "setting": "Finegoldia magna [2]", "result": 0.125, "unit": "µg/mL"},
      {"measurement": "MIC", "setting": "Fusobacterium nucleatum [3]", "result": "≤ 0.016", "unit": "µg/mL"},
      {"measurement": "MIC50", "setting": "Fusobacterium nucleatum [3]", "result": "≤ 0.016", "unit": "µg/mL"},
      {"measurement": "MIC90", "setting": "Fusobacterium nucleatum [3]", "result": 0.03, "unit": "µg/mL"},
      {"measurement": "MIC", "setting": "[4]", "result": 0.25, "unit": "µg/mL"},
      {"measurement": "MIC", "setting": "Prevotella disiens", "result": 0.03, "unit": "µg/mL"},
      {"measurement": "MIC50", "setting": "Prevotella disiens", "result": 0.03, "unit": "µg/mL"},
      {"measurement": "MIC90", "setting": "Prevotella disiens", "result": 0.125, "unit": "µg/mL"},
      {"measurement": "MIC50", "setting": "Bacteroides fragilis [5]", "result": 0.125, "unit": "µg/mL"},
      {"measurement": "MIC90", "setting": "Bacteroides fragilis [5]", "result": 1, "unit": "µg/mL"},
      {"measurement": "Activity", "setting": "[6]", "result": 99, "unit": "%"},
      {"measurement": "MIC", "setting": "Prevotella buccae", "result": 0.06, "unit": "µg/mL"},
      {"measurement": "MIC50", "setting": "Prevotella buccae", "result": 0.06, "unit": "µg/mL"},
      {"measurement": "MIC90", "setting": "Prevotella buccae", "result": 0.06, "unit": "µg/mL"},
      {"measurement": "MIC", "setting": "Anaerococcus tetradius", "result": 0.03, "unit": "µg/mL"},
      {"measurement": "MIC50", "setting": "Anaerococcus tetradius", "result": 0.03, "unit": "µg/mL"},
      {"measurement": "Activity", "setting": "Prevotella intermedia [7]", "result": 99, "unit": "%"},
      {"measurement": "MIC", "setting": "[8]", "result": 0.25, "unit": "µg/mL"},
      {"measurement": "MIC50", "setting": "[8]", "result": 0.25, "unit": "µg/mL"},
      {"measurement": "MIC90", "setting": "[8]", "result": 2, "unit": "µg/mL"},
      {"measurement": "MIC50", "setting": "Prevotella corporis", "result": 0.03, "unit": "µg/mL"},
      {"measurement": "MIC90", "setting": "Prevotella corporis", "result": 0.06, "unit": "µg/mL"},
      {"measurement": "Activity", "setting": "[9]", "result": 90, "unit": "%"},
      {"measurement": "MIC50", "setting": "Clostridioides difficile [10]", "result": 2, "unit": "µg/mL"},
      {"measurement": "MIC90", "setting": "Clostridioides difficile [10]", "result": 4, "unit": "µg/mL"},
      {"measurement": "Activity", "setting": "Finegoldia magna [11]", "result": 99, "unit": "%"},
      {"measurement": "Activity", "setting": "Bacteroides fragilis [12]", "result": 90, "unit": "%"},
      {"measurement": "MIC", "setting": "Bacteroides fragilis [13]", "result": 0.125, "unit": "µg/mL"},
      {"measurement": "Activity", "setting": "Clostridium perfringens", "result": 90, "unit": "%"},
      {"measurement": "MIC", "setting": "Porphyromonas levii", "result": "≤ 0.016", "unit": "µg/mL"},
      {"measurement": "Activity", "setting": "Prevotella intermedia [14]", "result": 90, "unit": "%"},
      {"measurement": "Activity", "setting": "Clostridioides difficile [15]", "result": 99, "unit": "%"},
      {"measurement": "MIC", "setting": "[16]", "result": "≤ 0.016", "unit": "µg/mL"},
      {"measurement": "MIC50", "setting": "[16]", "result": "≤ 0.016", "unit": "µg/mL"},
      {"measurement": "MIC90", "setting": "[16]", "result": 0.125, "unit": "µg/mL"},
      {"measurement": "MIC", "setting": "Clostridioides difficile [17]", "result": 1, "unit": "µg/mL"},
      {"measurement": "Activity", "setting": "Fusobacterium nucleatum [18]", "result": 99, "unit": "%"},
      {"measurement": "MIC", "setting": "[19]", "result": 0.25, "unit": "µg/mL"},
      {"measurement": "MIC", "setting": "[20]", "result": "≤ 0.016", "unit": "µg/mL"},
      {"measurement": "MIC50", "setting": "Fusobacterium mortiferum", "result": 0.125, "unit": "µg/mL"},
      {"measurement": "MIC90", "setting": "Fusobacterium mortiferum", "result": 0.5, "unit": "µg/mL"},
      {"measurement": "MIC", "setting": "Finegoldia magna [21]", "result": 0.06, "unit": "µg/mL"}
    ]}
  ]
}
